The source made the active and inactive calls. No cut-off for these calls is given here.
What was measured:
MDA-MB-231 [1] = experiment: Induction of ROS generation in human MDA-MB-231 cells at 2.5 to 40 uM incubated for 24 hrs by bioluminescence assay; type: functional, cell-based; details: dose 2.5-40 µM
Procedure, shortened: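 MDA-MB-231 cells stably carrying the lentiviral OxiLuc oxidative-stress reporter, sorted by FACS for mStrawberry. Plated at 5x10³ cells/well the day before, then given escalating doses for 24 h. Bioluminescence imaged on an IVIS Spectrum, and per-well photon flux quantified as photons/s/sr/cm².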

MDA-MB-231 [2] = experiment: Antiproliferative activity against human MDA-MB-231 cells; type: functional, cell-based
Procedure, shortened: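 MDA-MB-231 cells grown in RPMI-1640 with 10% FBS at 37°C, 5% CO2. Seeded at 2000 cells/well, then exposed to graded compound concentrations, medium renewed every 2–3 days. On day 5, viability read by CyQUANT fluorescence (cellular DNA content).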

MDA-MB-231 [3] = experiment: Effect on metabolism in human MDA-MB-231 cells assessed as reduction in intracellular aspartate level at 5 uM incubated for 16 hrs by LC-MS based metabolomics analysis; type: functional, cell-based
Procedure, shortened: (§1)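 MDA-MB-231 cells in RPMI-1640 plus 10% FBS, treated 16 h with DMSO vehicle or compound at 5 μM. Untargeted metabolic profiling followed, with normalized metabolite levels compared between treated and vehicle groups.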

[4] = Cytotoxicity against human MCF-10A cells; type: toxicity, cell-based
[5] = Cytotoxicity against vincristine-resistant human VJ-300 cells; type: functional, cell-based
[6] = Effect on metabolism in human MDA-MB-231 cells assessed as reduction in N-acetylaspartate level at 5 uM incubated for 16 hrs by LC-MS based metabolomics analysis; type: functional; set-up: scale not given: the % may be the effect or the level left; procedure, shortened: as §1
[7] = Inhibition of pyrimidine biosynthesis in human MDA-MB-231 cells assessed as fold increase in cytidine levels at 5 uM incubated for 16 hrs by LC-MS based metabolomics analysis; type: functional; procedure, shortened: as §1
[8] = Effect on metabolism in human MDA-MB-231 cells assessed as reduction in carbamoyl aspartate level at 5 uM incubated for 16 hrs by LC-MS based metabolomics analysis; type: functional; set-up: scale not given: the % may be the effect or the level left; procedure, shortened: as §1
MDA-MB-231 [9] = experiment: Effect on metabolism in human MDA-MB-231 cells assessed as change in intracellular metabolite abundances at 5 uM incubated for 16 hrs by LC-MS based metabolomics analysis; type: functional, cell-based; procedure, shortened: as §1
MCF7 = experiment: Cytotoxicity against human MCF7 cells; type: functional, cell-based
[10] = Effect on metabolism in human MDA-MB-231 cells assessed as reduction in argininosuccinic-acid level at 5 uM incubated for 16 hrs by LC-MS based metabolomics analysis; type: functional; set-up: scale not given: the % may be the effect or the level left; procedure, shortened: as §1
T47D = experiment: Cytotoxicity against human T47D cells; type: functional, cell-based

CC[C@]12C=CCN3CC[C@]4(C(=C(C(=O)OC)C1)Nc1cc(OC)c(OS(=O)(=O)F)cc14)[C@@H]32
Activity (MDA-MB-231 [1]): inactive
IC50 (MDA-MB-231 [2]): 3.72 µM
Activity (MDA-MB-231 [3]): inactive

CC[C@]12C=CCN3CC[C@@]4(C5=CC(=O)C(OC)=CC5=NC4=C(C(=O)OC)C1)[C@@H]32
Activity (MDA-MB-231 [1]): inactive
IC50 (MDA-MB-231 [2]): 1.96 µM

CC[C@]12C=CCN3CC[C@]4(C(=C(C(=O)OC)C1)Nc1ccc(OS(=O)(=O)F)cc14)[C@@H]32
Activity (MDA-MB-231 [1]): inactive
IC50 (MDA-MB-231 [2]): 6.17 µM

CC[C@]12C=CCN3CC[C@]4(C(=C(C(=O)OC)C1)Nc1cc(OC)c(OC(C)=O)cc14)[C@@H]32 [JERANTININE A ACETATE]
IC50 [4]: 18.8 µM
IC50 (MDA-MB-231 [2]): 2.6 µM
IC50 [5]: 0.83 µM

CC[C@]12C=CCN3CC[C@]4(C(=C(C(=O)OC)C1)Nc1cc(OC)c(O)cc14)[C@@H]32 [JERANTININE A]
Activity [6]: 90%
Activity (MDA-MB-231 [1]): Active
fold change (FC) [7]: 10
Activity [8]: 90%
Activity (MDA-MB-231 [9]): Active
IC50 (MCF7): 0.72 µM
Activity [10]: 90%
IC50 [4]: 0.96 µM
IC50 (MDA-MB-231 [2]): 1.92 µM
IC50 (T47D): 0.72 µM
Activity (MDA-MB-231 [3]): Active

CC[C@]12C=CCN3CC[C@]4(C(=C(C(=O)OC)C1)Nc1ccc(O)cc14)[C@@H]32 [MELODININE P]
Activity (MDA-MB-231 [1]): Active
IC50 (MDA-MB-231 [2]): 1.06 µM

CC[C@]12C=CCN3CC[C@]4(C(=C(C(=O)OC)C1)Nc1ccccc14)[C@@H]32 [TABERSONINE]
Activity (MDA-MB-231 [1]): inactive
IC50 (MDA-MB-231 [2]): 5.59 µM

— ChEMBL document CHEMBL5252672, “Inhibition of mitochondrial metabolism by (-)-jerantinine A: synthesis and biological studies in triple-negative breast cancer cells” (RSC Med Chem, 2023)
